# Measured values from ChEMBL document CHEMBL4715736, “Identification of anticancer agents based on the thieno[2,3-b]pyridine and 1H-pyrazole molecular scaffolds” (2016).
# Key:
# Format in all cases: functional
# HOP-62 [1] = assay: Growth inhibition of human HOP-62 cells assessed as cell growth at 0.1 uM incubated for 48 hrs by sulforhodamine B assay relative to control; details: read-out: Activity
# A549 [2] = assay: Growth inhibition of human A549/ATCC cells assessed as cell growth at 0.01 uM incubated for 48 hrs by sulforhodamine B assay relative to control; details: read-out: Activity
# Procedure, shortened: (§1)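 NCI Developmental Therapeutics Program NCI60 panel. Compounds that were active in the 10 µM one-dose screen went on to dose–response testing. Growth at each concentration is expressed relative to untreated control (100%). GI50 (concentration giving 50% of maximal inhibition of proliferation) and TGI (concentration giving total growth inhibition) were derived from the curves.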
# SK-OV-3 = assay: Growth inhibition of human SK-OV-3 cells assessed as cell growth at 0.1 uM incubated for 48 hrs by sulforhodamine B assay relative to control; details: read-out: Activity
# TK-10 [3] = assay: Growth inhibition of human TK-10 cells assessed as cell growth at 1 uM incubated for 48 hrs by sulforhodamine B assay relative to control; details: read-out: Activity
# Hs-578T [4] = assay: Growth inhibition of human Hs-578T cells incubated for 48 hrs by sulforhodamine B assay
# Procedure, shortened: (§2)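 NCI60 panel at the NCI Developmental Therapeutics Program. Only compounds active in the 10 µM screen went to dose-response testing. GI50, the concentration giving 50% of maximal inhibition of proliferation, and TGI, the concentration giving total growth inhibition, were derived from the dose-response curves.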
# M14 = assay: Growth inhibition of human M14 cells assessed as cell growth at 1 uM incubated for 48 hrs by sulforhodamine B assay relative to control; details: read-out: Activity
# KM12 = assay: Growth inhibition of human KM12 cells incubated for 48 hrs by sulforhodamine B assay; procedure, shortened: as §2
# CAKI-1 = assay: Growth inhibition of human CAKI-1 cells assessed as cell growth at 100 uM incubated for 48 hrs by sulforhodamine B assay relative to control; details: read-out: Activity; procedure, shortened: as §1
# SK-MEL-5 = assay: Growth inhibition of human SK-MEL-5 cells incubated for 48 hrs by sulforhodamine B assay
# Procedure, shortened: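 NCI DTP 60-line human tumour panel. Dose-response curves were run only for ligands active in the initial 10 µM screen. GI50 (concentration giving 50% of maximal inhibition of proliferation) and TGI (concentration giving total growth inhibition) were derived from these curves.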
# TK-10 [5] = assay: Growth inhibition of human TK-10 cells assessed as cell growth at 0.01 uM incubated for 48 hrs by sulforhodamine B assay relative to control; details: read-out: Activity
# NCI-H460 = assay: Growth inhibition of human NCI-H460 cells assessed as cell growth at 0.1 uM incubated for 48 hrs by sulforhodamine B assay relative to control; details: read-out: Activity
# OVCAR-4 = assay: Growth inhibition of human OVCAR-4 cells assessed as cell growth at 0.1 uM incubated for 48 hrs by sulforhodamine B assay relative to control; details: read-out: Activity
# OVCAR-3 = assay: Growth inhibition of human OVCAR-3 cells assessed as cell growth at 0.1 uM incubated for 48 hrs by sulforhodamine B assay relative to control; details: read-out: Activity
# IGROV-1 = assay: Growth inhibition of human IGROV-1 cells incubated for 48 hrs by sulforhodamine B assay; procedure, shortened: as §2
# DU-145 [6] = assay: Growth inhibition of human DU-145 cells incubated for 48 hrs by sulforhodamine B assay; procedure, shortened: as §1
# T47D = assay: Growth inhibition of human T47D cells assessed as cell growth at 100 uM incubated for 48 hrs by sulforhodamine B assay relative to control; details: read-out: Activity
# NCI/ADR-RES = assay: Growth inhibition of human NCI/ADR-RES cells assessed as cell growth at 100 uM incubated for 48 hrs by sulforhodamine B assay relative to control; details: read-out: Activity
# MDA-MB-435 = assay: Growth inhibition of human MDA-MB-435 cells assessed as cell growth at 0.1 uM incubated for 48 hrs by sulforhodamine B assay relative to control; details: read-out: Activity
# HOP-92 [7] = assay: Growth inhibition of human HOP-92 cells assessed as cell growth at 100 uM incubated for 48 hrs by sulforhodamine B assay relative to control; details: read-out: Activity
# ACHN = assay: Growth inhibition of human ACHN cells assessed as cell growth at 0.1 uM incubated for 48 hrs by sulforhodamine B assay relative to control; details: read-out: Activity
# SW-620 [8] = assay: Growth inhibition of human SW-620 cells assessed as cell growth at 1 uM incubated for 48 hrs by sulforhodamine B assay relative to control; details: read-out: Activity
# OVCAR-5 = assay: Growth inhibition of human OVCAR-5 cells assessed as cell growth at 0.01 uM incubated for 48 hrs by sulforhodamine B assay relative to control; details: read-out: Activity
# A549 [9] = assay: Growth inhibition of human A549/ATCC cells assessed as cell growth at 100 uM incubated for 48 hrs by sulforhodamine B assay relative to control; details: read-out: Activity; procedure, shortened: as §1
# BT-549 = assay: Growth inhibition of human BT-549 cells assessed as cell growth at 100 uM incubated for 48 hrs by sulforhodamine B assay relative to control; details: read-out: Activity
# Malme-3M [10] = assay: Growth inhibition of human Malme-3M cells assessed as cell growth at 100 uM incubated for 48 hrs by sulforhodamine B assay relative to control; details: read-out: Activity
# DU-145 [11] = assay: Growth inhibition of human DU-145 cells assessed as cell growth at 1 uM incubated for 48 hrs by sulforhodamine B assay relative to control; details: read-out: Activity; procedure, shortened: as §1
# Hs-578T [12] = assay: Growth inhibition of human Hs-578T cells assessed as cell growth at 1 uM incubated for 48 hrs by sulforhodamine B assay relative to control; details: read-out: Activity
# MOLT-4 = assay: Growth inhibition of human MOLT-4 cells assessed as cell growth at 0.1 uM incubated for 48 hrs by sulforhodamine B assay relative to control; details: read-out: Activity
# HOP-62 [13] = assay: Growth inhibition of human HOP-62 cells assessed as cell growth at 100 uM incubated for 48 hrs by sulforhodamine B assay relative to control; details: read-out: Activity
# SNB-19 = assay: Growth inhibition of human SNB-19 cells assessed as cell growth at 1 uM incubated for 48 hrs by sulforhodamine B assay relative to control; details: read-out: Activity
# Malme-3M [14] = assay: Growth inhibition of human Malme-3M cells assessed as cell growth at 1 uM incubated for 48 hrs by sulforhodamine B assay relative to control; details: read-out: Activity
# MDA-MB-231 = assay: Growth inhibition of human MDA-MB-231 cells assessed as cell growth at 100 uM incubated for 48 hrs by sulforhodamine B assay relative to control; details: read-out: Activity
# NCI-H226 = assay: Growth inhibition of human NCI-H226 cells incubated for 48 hrs by sulforhodamine B assay; procedure, shortened: as §2
# SW-620 [15] = assay: Growth inhibition of human SW-620 cells assessed as cell growth at 100 uM incubated for 48 hrs by sulforhodamine B assay relative to control; details: read-out: Activity
# HOP-92 [16] = assay: Growth inhibition of human HOP-92 cells assessed as cell growth at 0.1 uM incubated for 48 hrs by sulforhodamine B assay relative to control; details: read-out: Activity
# [17] = read-out: LC50 (the source's name)
smiles,measurement,setting,value
Nc1c(C(=O)Nc2ccccc2)sc2nc3c(cc12)CN(Cc1ccccc1)CC3,growth at 0.1 µM,HOP-62 [1],84%
same,growth at 0.01 µM,A549 [2],98%
same,growth at 0.1 µM,SK-OV-3,93%
same,growth at 1 µM,TK-10 [3],100%
same,GI50,Hs-578T [4],2.07 µM
same,TGI,Hs-578T [4],7.55 µM
same,CC50,Hs-578T [4]; [17],> 100 µM
same,growth at 1 µM,M14,91%
same,GI50,KM12,19.1 µM
same,LC50,KM12,> 100 µM
same,TGI,KM12,> 100 µM
same,growth at 100 µM,CAKI-1,36%
same,GI50,SK-MEL-5,9.58 µM
same,LC50,SK-MEL-5,> 100 µM
same,TGI,SK-MEL-5,> 100 µM
same,growth at 0.01 µM,TK-10 [5],93%
same,growth at 0.1 µM,NCI-H460,102%
same,growth at 0.1 µM,OVCAR-4,91%
same,growth at 0.1 µM,OVCAR-3,100%
same,GI50,IGROV-1,37.8 µM
same,LC50,IGROV-1,> 100 µM
same,TGI,IGROV-1,> 100 µM
same,GI50,DU-145 [6],14.8 µM
same,TGI,DU-145 [6],> 100 µM
same,CC50,DU-145 [6]; [17],> 100 µM
same,growth at 100 µM,T47D,19%
same,growth at 100 µM,NCI/ADR-RES,29%
same,growth at 0.1 µM,MDA-MB-435,85%
same,growth at 100 µM,HOP-92 [7],-30%
same,growth at 0.1 µM,ACHN,91%
same,growth at 1 µM,SW-620 [8],86%
same,growth at 0.01 µM,OVCAR-5,99%
same,growth at 100 µM,A549 [9],17%
same,growth at 100 µM,BT-549,-2%
same,growth at 100 µM,Malme-3M [10],14%
same,growth at 1 µM,DU-145 [11],74%
same,growth at 1 µM,Hs-578T [12],78%
same,growth at 0.1 µM,MOLT-4,95%
same,growth at 100 µM,HOP-62 [13],-24%
same,growth at 1 µM,SNB-19,88%
same,growth at 1 µM,Malme-3M [14],87%
same,growth at 100 µM,MDA-MB-231,16%
same,GI50,NCI-H226,4.91 µM
same,TGI,NCI-H226,> 100 µM
same,CC50,NCI-H226; [17],> 100 µM
same,growth at 100 µM,SW-620 [15],23%
same,growth at 0.1 µM,HOP-92 [16],86%
